Laboratory results as given in ChEMBL document CHEMBL1123566, “Synthesis and cardiac electrophysiological activity of 2- and 3-[(substituted phenyl)alkyl]quinuclidines. Structure-activity relationships” (1987).

Experiments:
[1] = system: Canis familiaris; assay: Heart rate was determined by intraduodenal administration of two dosages of 10 mg/kg of (high dose) compound in anesthetized dogs. Value was reported for experiment 1; format: functional, Canis lupus familiaris
Method in brief: (§1)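 Anesthetized dogs; compound given intraduodenally, generally as two doses, the second a cumulative (high) dose. LV functional refractory period and conduction time measured 15, 30 and 45 min after dosing; heart rate and blood pressure measured during nonpacing intervals. Values are % change from control, given per individual animal. Active if FRP or CT prolonged by ≥12%.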

[2] = organism: Canis familiaris; assay: In vitro electrophysiological evaluation in canine cardiac Purkinje fibres reported as percent change Vmax concentration range of 0.1-10 uM; Minimal (<IO%increase or a decrease in CT); format: functional; conditions: Canis lupus familiaris; Purkinje fiber
Method in brief: (§2)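 Canine cardiac Purkinje fibres, intracellular microelectrode recording, paced at a basic cycle length of 1 s. APD95 and Vmax read simultaneously. Compound: 10 mM stock in deionized water, diluted into Tyrode's solution, tested over the stated concentration range. Each fibre used once as its own control. Result is % change from control, given at 10 µM or as the maximum with its concentration. M = <10% decrease or an increase in Vmax.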

[3] = organism: Canis familiaris; assay: In vitro electrophysiological activity in canine cardiac Purkinje fibres given as maximum % change for action potential duration at 0.1-10 uM concentration; format: functional, Canis lupus familiaris, Purkinje fiber
Method in brief: (§3)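 Canine cardiac Purkinje fibres, intracellular recording at 1 s basic cycle length, over cumulative concentration ranges. Compound 10 mM stock in deionized water diluted into Tyrode's. Each fibre used once as its own control. Value is the maximum % change from control in APD at 95% repolarization, with the concentration where it occurred; both values given if a biphasic response (>20% reversal) occurred.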

[4] = system: Canis familiaris; assay: Left ventricular refractory period was determined by intraduodenal administration of two dosages of 10 mg/kg of (high dose) compound in anesthetized dogs. Value was reported for experiment 1; format: functional, Canis lupus familiaris, Cardiac ventricle
Method in brief: (§4)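 Anesthetized dogs received two intraduodenal doses, the second cumulative (low dose/high dose). Left ventricular FRP and CT were measured 15, 30 and 45 min after dosing. Heart rate and mean blood pressure were taken during nonpacing intervals. Values are percent change from control. The vehicle was 5% dextrose in water/tragacanth. Activity was defined as ≥12% prolongation of FRP or CT.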

[5] = organism: Canis familiaris; assay: In vitro electrophysiological evaluation in canine cardiac Purkinje fibres reported as maximum percent change Vmax concentration range of 0.1-10 uM; Minimal (<IO%increase or a decrease in CT); format: functional; conditions: Canis lupus familiaris; Purkinje fiber; method in brief: as §2
[6] = organism: Canis familiaris; assay: In vitro electrophysiological evaluation in canine cardiac Purkinje fibres reported as % change for action potential duration at 0.1-10 uM concentration range; format: functional, Canis lupus familiaris, Purkinje fiber; method in brief: as §2
[7] = system: Canis familiaris; assay: Left ventricular refractory period was determined by intraduodenal administration of two dosages of 10 mg/kg of compound in anesthetized dogs. Value was reported for experiment 2; format: functional, Canis lupus familiaris, Cardiac ventricle
[8] = organism: Canis familiaris; assay: In vitro electrophysiological evaluation in canine cardiac Purkinje fibres reported as % change for action potential duration at 0.1-30 uM concentration range; format: functional, Canis lupus familiaris, Purkinje fiber; method in brief: as §2
[9] = system: Canis familiaris; assay: Effective dose administered intravenously to elicit Antiarrhythmic efficacy in anesthetized dogs was reported. Value in parenthesis indicates no. of animals effective at that dose.; format: functional, Canis lupus familiaris, Heart
Method in brief: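 Dogs are anesthetized and the chest reopened. Stimulating and recording electrodes go on the myocardium. Reproducible PES-induced sustained VT or VF is confirmed first; SVT is ended by burst pacing and VF by DC countershock. Compound is given iv in 0.9% saline and inducibility retested. A dose counts as effective when SVT/VF cannot be reinduced in two of three animals.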

[10] = system: Canis familiaris; assay: Heart rate was determined by intraduodenal administration of two dosages of 10 mg/kg of compound in anesthetized dogs. Value was reported for experiment 2; format: functional, Canis lupus familiaris; method in brief: as §1
[11] = organism: Canis familiaris; assay: In vitro electrophysiological evaluation in canine cardiac ventricular muscle reported as % change for the functional refractory period (FRP) concentration range of 0.1-30 uM; set-up: species or system Canis lupus familiaris, Muscle tissue
Method in brief: (§5)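 Canine right ventricle and papillary muscle strips in oxygenated Tyrode's solution, fitted with stimulating and recording electrodes. The extra-stimulus conduction-interval method was adapted for in vitro use. FRP and CT were read from a conduction-interval curve before and after various compound concentrations, and expressed as percent change from control. Compounds were taken from 10 mM deionized-water stock into Tyrode's. Each strip was used once as its own control.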

[12] = organism: Canis familiaris; assay: In vitro electrophysiological evaluation in canine cardiac Purkinje fibres reported as maximum percent change Vmax concentration range of 0.1-30 uM; Minimal (<IO%increase or a decrease in CT); format: functional; conditions: Canis lupus familiaris; Purkinje fiber; method in brief: as §2
[13] = system: Canis familiaris; assay: Conduction time was determined by intraduodenal administration of two dosages of 3 mg/kg (low dose) of compound in anesthetized dogs. Value was reported for experiment 1; format: functional, Canis lupus familiaris; method in brief: as §1
[14] = organism: Canis familiaris; assay: In vitro electrophysiological evaluation in canine cardiac ventricular muscle reported as maximum % change for functional refractory period (FRP) at 0.1-30 uM concentration range; set-up: species or system Canis lupus familiaris, Muscle tissue; method in brief: as §5
[15] = system: Canis familiaris; assay: Mean arterial blood pressure was determined by intraduodenal administration of two dosages of 3 mg/kg of (low dose) compound in anesthetized dogs. Value was reported for experiment 1; format: functional, Canis lupus familiaris; method in brief: as §4
[16] = system: Canis familiaris; assay: Heart rate was determined by intraduodenal administration of two dosages of 3 mg/kg of (low dose) compound in anesthetized dogs. Value was reported for experiment 1; format: functional, Canis lupus familiaris; method in brief: as §1
[17] = organism: Canis familiaris; assay: In vitro electrophysiological evaluation in canine cardiac ventricular muscle reported as % change for conduction time(CT) at 0.1-30 uM concentration range; Minimal (<IO%increase or a decrease in CT); format: functional, Canis lupus familiaris, Muscle tissue
[18] = organism: Canis familiaris; assay: In vitro electrophysiological activity in canine cardiac Purkinje fibres given as maximum % change for action potential duration at 0.1-30 uM concentration; format: functional, Canis lupus familiaris, Purkinje fiber; method in brief: as §3
[19] = organism: Canis familiaris; assay: In vitro electrophysiological evaluation in canine cardiac ventricular muscle reported as maximum % change for conduction time(CT) at 0.1-30 uM concentration range; Minimal (<IO%increase or a decrease in CT); format: functional, Canis lupus familiaris, Muscle tissue; method in brief: as §5
[20] = organism: Canis familiaris; assay: In vitro electrophysiological evaluation in canine cardiac Purkinje fibres reported as percent change Vmax concentration range of 0.1-30 uM; Minimal (<IO%increase or a decrease in CT); format: functional; conditions: Canis lupus familiaris; Purkinje fiber; method in brief: as §2
[21] = system: Canis familiaris; assay: Conduction time was determined by intraduodenal administration of two dosages of 10 mg/kg of compound in anesthetized dogs. Value was reported for experiment 2; format: functional, Canis lupus familiaris; method in brief: as §1
[22] = system: Canis familiaris; assay: Mean arterial blood pressure was determined by intraduodenal administration of two dosages of 10 mg/kg of (high dose) compound in anesthetized dogs. Value was reported for experiment 1; format: functional, Canis lupus familiaris; method in brief: as §4
[23] = system: Canis familiaris; assay: Conduction time was determined by intraduodenal administration of two dosages of 10 mg/kg (high dose) of compound in anesthetized dogs. Value was reported for experiment 1; format: functional, Canis lupus familiaris; method in brief: as §1
[24] = system: Canis familiaris; assay: Left ventricular refractory period was determined by intraduodenal administration of two dosages of 3 mg/kg of (low dose) compound in anesthetized dogs. Value was reported for experiment 1; format: functional, Canis lupus familiaris, Cardiac ventricle; method in brief: as §4
[25] = system: Canis familiaris; assay: Mean arterial blood pressure was determined by intraduodenal administration of two dosages of 10 mg/kg of compound in anesthetized dogs. Value was reported for experiment 2; format: functional, Canis lupus familiaris; method in brief: as §4

`CCCCCCC[N+]12CCC(CC1)/C(=C/Cc1ccc(Cl)cc1)C2.[Br-]` was tested, and the HR [1] was -9%, the Vmax [2] was < 10% and the APD95 [3] was 50%. The “LV FRP” value [4] was 15%, the Vmax [5] was < 10% and the APD95 [6] was 40%. For the same molecule, the “LV FRP” value [7] was 16%, the APD95 [8] was 64% and the Effective dose [9] was 0.3 mg/kg. The HR [10] was -13%, the FRP [11] was 21% and the Vmax [12] was < 10%. It also gave a CT [13] of 0%, an FRP [14] of 30% and a Mean blood pressure [15] of 5%. For the same molecule, the HR [16] was 5%, the CT [17] was <10% and the APD95 [18] was 64%. For the same molecule, the CT [19] was <10%, the Vmax [20] was < 10% and the CT [21] was 5%. For the same molecule, the Mean blood pressure [22] was 15%, the CT [23] was -5% and the “LV FRP” value [24] was 2%. For the same molecule, the Mean blood pressure [25] was 42%.
